697 NFkB inh – inhibitors of the PMA/ionomycin-induced NF-kB reporter in 697 B cells; 697 B-cell NF-kB luciferase reporter, 16 h; inhibition, % at 4 µM; 330,000 compounds, 0.33% hits; in the data active = inhibition above about 35%
NR2E3 ag-1 – activates human NR2E3 receptor; CHO-S Gal4-NCOR/VP16-NR2E3 two-hybrid, luciferase; inhibition of corepressor binding, % at 3.98 µM; 360,000 compounds, 0.35% hits;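 active = inhibition above the mean of all tested compounds plus 3 SD, cut at about 70% in these data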;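 note: 0% = DMSO with NR2E3 transfected cells and 100% = cells lacking NR2E3 construct; higher means lower luciferase signal from less NR2E3 corepressor binding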
Target sequence (Q9Y5X4 whole entry, looked up, the tested form may be a part): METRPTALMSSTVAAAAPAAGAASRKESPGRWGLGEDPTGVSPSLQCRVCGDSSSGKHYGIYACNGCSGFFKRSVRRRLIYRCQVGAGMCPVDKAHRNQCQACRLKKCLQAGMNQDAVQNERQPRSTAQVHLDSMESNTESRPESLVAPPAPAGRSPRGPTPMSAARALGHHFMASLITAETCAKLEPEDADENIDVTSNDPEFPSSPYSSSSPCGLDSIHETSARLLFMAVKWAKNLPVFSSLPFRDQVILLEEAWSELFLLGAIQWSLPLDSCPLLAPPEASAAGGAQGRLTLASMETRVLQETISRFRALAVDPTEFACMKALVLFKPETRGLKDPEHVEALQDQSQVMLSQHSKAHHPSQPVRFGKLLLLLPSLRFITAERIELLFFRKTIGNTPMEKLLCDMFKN
NR2E3 ag-2 – activates human photoreceptor nuclear receptor NR2E3. Q9Y5X4. GST-NR2E3/biotin-RetCOR TR-FRET, 1536-well. inhibition of corepressor binding, % at 4.78 µM. 320,000 compounds, 0.12% hits;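 active = percent inhibition above the cutoff of mean plus 3 SD of all tested compounds, set per screening campaign, cut at about 20% in these data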;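 note: 0% = DMSO wells and 100% = biotin wells as full block of FRET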
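System: GST-tagged NR2E3 plus biotinylated RetCOR corepressor; Amount: 1.35 nM GST-tagged NR2E3 final; Dosing: single nominal compound dose of 4.8 µM; Schedule: 5 h incubation at 4 °C; Technique: TR-FRET with europium anti-GST and streptavidin-D2, 340 nm excitation; Controls: biotin wells as high control, 0.6% DMSO wells as low control.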
Jurkat NFkB inh – lowers PMA/ionomycin-induced NF-kB signal in Jurkat cells; PMA/ionomycin-induced NF-kB luciferase reporter, luminescence; inhibition, % at 4 µM; 330,000 compounds, 0.53% hits; in the data active = inhibition above about 50%
MPTP block – blocks calcium-induced mitochondrial swelling | isolated mouse mitochondria, Ca2+ swelling absorbance, 30 min | inhibition, % at 10 µM | 360,000 compounds, 1.4% hits | AID 602449;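 active = inhibition of 50% or more, scaled per plate between neutral and stimulator controls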;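 note: 0% = DMSO wells given calcium and 100% = 1 mM EGTA wells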
aDG glyco act – increases alpha dystroglycan glycosylation; Pro5-aDG cells, alpha-DG glycosylation AlphaScreen (IIH6); 0% Pro5, 100% B10-LARGE cell signal; activation, % at 10 µM; 360,000 compounds, 0.22% hits;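 active = activation of at least 8% versus controls, or a plate z-score of at least 8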;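 note: Pro5 are CHO cells carrying HIG-tagged alpha-DG that lacks glycosylation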
Rh123 counter – membrane potential counter-screen of mitochondrial pore inhibitors; isolated mitochondria, Rhodamine 123 fluorescence; 5,000 compounds, 78% hits; inhibition, % at 10 µM; shares compounds with MPTP block; AID 624504; in the data active = inhibition above about 22%;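 note: 0% = DMSO vehicle and 100% = positive control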
MPTP swell DR – dose response confirmation of mitochondrial permeability transition pore inhibitors | AID 651561 | IC50, µM | 780 compounds, 58% hits | shares compounds with MPTP block | isolated mitochondria swelling, absorbance; in the data active = IC50 below about 20 µM
MPTP counter DR – counter-screen for mitochondrial permeability transition pore inhibitors, dose response. shares compounds with MPTP block. isolated mitochondria counterscreen, fluorescence read-out. IC50, µM. 780 compounds, 49% hits; in the data active = IC50 below about 80 µM
Numbers without * were called inactive; i = inactive; x = no result given; ! = not active in a repeat. Sampled rows, rich in hits. Any-hit rate of the full collection: about 2.4%.

SMILES | 697 NFkB inh | NR2E3 ag-1 | NR2E3 ag-2 | Jurkat NFkB inh | MPTP block | aDG glyco act | Rh123 counter | others
Cc1ccccc1NC(=O)c1ccccc1NC(=O)Cc1cccc2ccccc12 | -29 | -12 | -1 | 3 | 4 | 1 | x
O=C1c2ccccc2C2=Nc3ccccc3SC(c3ccc(Cl)cc3)C12 (stereo unspecified) | -21 | -5 | 4 | 19 | 89* | 0 | 56*
COc1ccc(Cc2nc3ccc(C(=O)NCCn4ccnc4C)cc3o2)cc1OC | 2 | -3 | 0 | -4 | 1 | 0 | x
CSc1cccc(NC(=S)N2CCCN(Cc3ccccc3F)C2)c1 | -11 | 0 | 4 | -14 | 69* | 0 | 81*
CCOC(=O)c1cnc(SCC(=O)Nc2cc(OC)cc(OC)c2)nc1N | 1 | -15 | 0 | 25 | 87* | 2 | 49*
COc1ccc(/C=C2/Sc3ccc(C(=O)NCCN4CCCCCC4)cc3NC2=O)cc1 | -3 | -3 | -1 | 2 | 87* | 0 | -19 | MPTP swell DR=14*;MPTP counter DR=40*
CC1=NN(C(N)=S)C(=O)C1N=Nc1c(Br)cc(Br)cc1Br (stereo unspecified) | -31 | -48 | -3 | 2 | 56* | 0 | 78*
CCOC(=O)c1c(/N=C/c2cccc(C)c2O)sc2c1CCN(C)C2 | -2 | 4 | 2 | 7 | 71* | 0 | -16
COc1cccc(NC(=O)Nc2ccc(C(C)(C)C)cc2)c1 | -187 | -118 | x | -99 | 79* | 1 | 81*
C=CCNc1ncnc2c1cnn2-c1cccc(C)c1 | -143 | -70 | 1 | -126 | 0 | 0 | x
CN1/C(=C/C=C/c2n(C)c3cc([N+](=O)[O-])c([N+](=O)[O-])cc3[n+]2C)C(C)(C)c2ccccc21 | x | 8 | x | x | 81* | -1 | -9 | MPTP swell DR=i;MPTP counter DR=<2.5*
O=[N+]([O-])c1ccc(O)c(/C=N/n2cnc3ccccc32)c1 | -10 | -68 | 4 | 0 | 69* | 0 | 79*
O=C(NCC1CCCO1)c1ccc2c(=O)n(Cc3cccc(Br)c3)c(=S)[nH]c2c1 (stereo unspecified) | -2 | -5 | -4 | 1 | 15 | 0 | x
CCC(C)CN1C(=O)CSCC1(C)C(=O)Nc1c(C)cccc1C (stereo unspecified) | x | x | x | x | 2 | 0 | x
COc1cc(CC(=O)OCC(=O)Nc2ccc(N(C)C)cc2)cc(OC)c1OC | 14 | -1 | x | 3 | 1 | 0 | x
COc1ccc([C@@H]2C[C@H]3[C@@H](CN2S(=O)(=O)c2ccccc2)C(=O)C[C@@H](c2ccccc2F)N3S(=O)(=O)c2ccc(C)cc2)cc1 | x | -28 | x | x | 0 | 0 | x
O=C(NCCCc1ccccc1)Nc1cccc(Cl)c1 | 1 | -49 | 2 | -8 | 70* | 0 | 95*
Cc1ccc(S(=O)(=O)NC2CC2)s1 | -4 | -25 | 3 | -22 | 0 | 0 | x
Cc1cccc(NC(=O)NC2(C(=O)NCc3ccco3)CCCCC2)c1 | 14 | 11 | 0 | -7 | -1 | 0 | x
CC1CCC(C(C)C)C(OCC(O)CN2CCN(Cc3ccccc3)CC2)C1 (stereo unspecified) | 7 | 2 | 4 | 9 | 86* | 1 | -1 | MPTP swell DR=i;MPTP counter DR=40*
S=C(NCc1ccccc1)NCc1ccc(CNC(=S)NCc2ccccc2)cc1 | -1 | 4 | 2 | -16 | 79* | 1 | 90*
O=C(Nc1cccc(Cl)c1)Nc1cccc(C(=O)O)c1 | -41 | -90 | 1 | 27 | 5 | 0 | x
COc1ccccc1NC(=O)C(C)OC(=O)C1CCN(S(=O)(=O)c2ccccc2C(F)(F)F)CC1 (stereo unspecified) | x | 9 | x | x | 0 | 1 | x
ON=C1CCCCCCCC1 | x | 9 | x | x | 1 | 0 | x
CC(=O)Nc1nc2ccc(NC(=O)c3ccco3)cc2s1 | -44 | -74 | 2 | -33 | 1 | 0 | x
